{"source": "ChEMBL document CHEMBL5705899", "about": "(Biochem J, 2014)", "key": {"[1]": {"target": "Serine/threonine-protein kinase Nek1 (Homo sapiens) (UniProt Q96PY6)", "assay": "Inhibition of human NEK1 at 1 uM using RBER-CHKtide as substrate in presence of 33P-ATP by ProQinase assay"}, "[2]": {"target": "Casein kinase I isoform delta (Homo sapiens) (UniProt P48730)", "assay": "Inhibition of recombinant human N-terminal GST-tagged CK1delta (1 to 415 residues) expressed in Escherichia coli assessed as remaining activity at 1 uM using RRKDLHDDEEDEAMSITA as substrate incubated for 30 mins in presence of [gamma-33P]ATP by filter binding method relative to control"}, "[3]": {"target": "Serine/threonine-protein kinase pim-2 (Homo sapiens) (UniProt Q9P1W9)", "sequence (Q9P1W9 whole entry, looked up)": "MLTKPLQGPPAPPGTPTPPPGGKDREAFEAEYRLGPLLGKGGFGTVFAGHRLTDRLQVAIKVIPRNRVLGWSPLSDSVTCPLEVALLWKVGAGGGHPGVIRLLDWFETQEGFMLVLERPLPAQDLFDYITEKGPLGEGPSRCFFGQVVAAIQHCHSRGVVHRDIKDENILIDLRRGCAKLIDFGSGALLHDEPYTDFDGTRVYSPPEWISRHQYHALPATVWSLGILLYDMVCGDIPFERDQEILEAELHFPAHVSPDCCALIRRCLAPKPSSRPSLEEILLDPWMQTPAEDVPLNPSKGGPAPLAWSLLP", "assay": "Inhibition of human PIM2 at 1 uM using RBER-GSK3 as substrate in presence of 33P-ATP by ProQinase assay"}, "[4]": {"target": "Diacylglycerol kinase beta (Homo sapiens) (UniProt Q9Y6T7)", "assay": "Inhibition of DGKbeta (unknown origin) at 1 uM"}, "[5]": {"target": "Ephrin type-A receptor 2 (Homo sapiens) (UniProt P29317)", "assay": "Inhibition of human EPHA2 at 1 uM using polyEy as substrate in presence of 33P-ATP by ProQinase assay"}, "[6]": {"target": "Serine/threonine-protein kinase ULK2 (Homo sapiens) (UniProt Q8IYT8)", "assay": "Inhibition of recombinant human ULK2 (1 to 1036 residues) expressed in baculovirus infected Sf21 cells assessed as remaining activity at 1 uM using MBP as substrate incubated for 30 mins in presence of [gamma-33P]ATP by filter binding method relative to control"}, "[7]": {"target": "PAS domain-containing serine/threonine-protein kinase (Homo sapiens) (UniProt Q96RG2)", "assay": "Inhibition of human PASK at 1 uM using RBER-CHKtide as substrate in presence of 33P-ATP by ProQinase assay"}, "[8]": {"target": "Serine/threonine-protein kinase tousled-like 2 (Homo sapiens) (UniProt Q86UE8)", "assay": "Inhibition of human TLK2 at 1 uM using RB-S6P as substrate in presence of 33P-ATP by ProQinase assay"}, "[9]": {"target": "Mitogen-activated protein kinase 1 (Homo sapiens) (UniProt P28482)", "assay": "Inhibition of recombinant human N-terminal GST-tagged ERK2 (2 to 360 residues) expressed in Escherichia coli assessed as remaining activity at 1 uM using MBP as substrate incubated for 30 mins in presence of [gamma-33P]ATP by filter binding method relative to control"}, "[10]": {"target": "Serine/threonine-protein kinase PAK 2 (Homo sapiens) (UniProt Q13177)", "assay": "Inhibition of PAK2 (unknown origin) assessed as remaining activity at 1 uM relative to control", "procedure,_shortened": "(§1)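 Dundee panel of 140 protein kinases, tested at a single 1 μM concentration. Each assay was run in triplicate. Remaining activity is expressed relative to a control reaction without inhibitor, as mean ± S.D. Conditions for each kinase were those of the screening centre.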"}, "[11]": {"target": "Maternal embryonic leucine zipper kinase (Homo sapiens) (UniProt Q14680)", "assay": "Inhibition of human MELK at 1 uM using RBER-CHKtide as substrate in presence of 33P-ATP by ProQinase assay"}, "[12]": {"target": "Ephrin type-A receptor 3 (Homo sapiens) (UniProt P29320)", "sequence (P29320 whole entry)": "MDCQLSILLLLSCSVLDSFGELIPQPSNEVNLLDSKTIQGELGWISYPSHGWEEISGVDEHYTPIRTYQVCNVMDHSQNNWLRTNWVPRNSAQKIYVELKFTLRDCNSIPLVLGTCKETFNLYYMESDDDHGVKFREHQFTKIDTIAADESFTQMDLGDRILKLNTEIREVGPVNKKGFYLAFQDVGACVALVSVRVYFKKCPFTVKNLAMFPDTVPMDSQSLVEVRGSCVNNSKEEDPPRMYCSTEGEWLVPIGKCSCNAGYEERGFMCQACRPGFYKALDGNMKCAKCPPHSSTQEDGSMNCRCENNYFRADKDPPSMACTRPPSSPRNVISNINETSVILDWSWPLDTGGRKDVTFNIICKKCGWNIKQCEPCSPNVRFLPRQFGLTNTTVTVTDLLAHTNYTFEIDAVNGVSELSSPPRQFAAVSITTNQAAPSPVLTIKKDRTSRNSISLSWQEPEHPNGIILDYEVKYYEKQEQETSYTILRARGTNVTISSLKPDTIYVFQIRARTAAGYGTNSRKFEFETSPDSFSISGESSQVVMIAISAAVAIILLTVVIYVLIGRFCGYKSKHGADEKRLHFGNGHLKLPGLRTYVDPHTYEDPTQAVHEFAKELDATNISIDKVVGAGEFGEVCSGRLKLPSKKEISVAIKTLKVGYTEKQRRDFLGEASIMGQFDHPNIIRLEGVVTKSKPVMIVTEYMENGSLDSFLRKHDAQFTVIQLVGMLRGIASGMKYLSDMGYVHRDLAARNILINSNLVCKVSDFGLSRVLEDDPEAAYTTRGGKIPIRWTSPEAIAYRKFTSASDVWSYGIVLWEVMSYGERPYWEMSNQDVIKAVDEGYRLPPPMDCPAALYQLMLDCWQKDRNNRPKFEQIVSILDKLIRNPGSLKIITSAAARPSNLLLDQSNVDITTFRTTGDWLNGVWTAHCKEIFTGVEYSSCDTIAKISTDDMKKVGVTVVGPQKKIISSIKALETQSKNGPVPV", "assay": "Inhibition of human EPHA3 at 1 uM using polyEY as substrate in presence of 33P-ATP by ProQinase assay"}, "[13]": {"target": "Serine/threonine-protein kinase MARK1 (Homo sapiens) (UniProt Q9P0L2)", "assay": "Inhibition of human MARK1 at 1 uM using RBER-CHKtide as substrate in presence of 33P-ATP by ProQinase assay"}, "[14]": {"target": "MAP kinase-activated protein kinase 5 (Homo sapiens) (UniProt Q8IW41)", "assay": "Inhibition of human MAPKAPK5 at 1 uM using RBER-CHKtide as substrate in presence of 33P-ATP by ProQinase assay"}, "[15]": {"target": "Ephrin type-B receptor 3 (Homo sapiens) (UniProt P54753)", "assay": "Inhibition of human EPHB3 at 1 uM using polyEY as substrate in presence of 33P-ATP by ProQinase assay"}, "[16]": {"target": "Insulin receptor (Homo sapiens) (UniProt P06213)", "sequence (P06213 28-758 limits assumed)": "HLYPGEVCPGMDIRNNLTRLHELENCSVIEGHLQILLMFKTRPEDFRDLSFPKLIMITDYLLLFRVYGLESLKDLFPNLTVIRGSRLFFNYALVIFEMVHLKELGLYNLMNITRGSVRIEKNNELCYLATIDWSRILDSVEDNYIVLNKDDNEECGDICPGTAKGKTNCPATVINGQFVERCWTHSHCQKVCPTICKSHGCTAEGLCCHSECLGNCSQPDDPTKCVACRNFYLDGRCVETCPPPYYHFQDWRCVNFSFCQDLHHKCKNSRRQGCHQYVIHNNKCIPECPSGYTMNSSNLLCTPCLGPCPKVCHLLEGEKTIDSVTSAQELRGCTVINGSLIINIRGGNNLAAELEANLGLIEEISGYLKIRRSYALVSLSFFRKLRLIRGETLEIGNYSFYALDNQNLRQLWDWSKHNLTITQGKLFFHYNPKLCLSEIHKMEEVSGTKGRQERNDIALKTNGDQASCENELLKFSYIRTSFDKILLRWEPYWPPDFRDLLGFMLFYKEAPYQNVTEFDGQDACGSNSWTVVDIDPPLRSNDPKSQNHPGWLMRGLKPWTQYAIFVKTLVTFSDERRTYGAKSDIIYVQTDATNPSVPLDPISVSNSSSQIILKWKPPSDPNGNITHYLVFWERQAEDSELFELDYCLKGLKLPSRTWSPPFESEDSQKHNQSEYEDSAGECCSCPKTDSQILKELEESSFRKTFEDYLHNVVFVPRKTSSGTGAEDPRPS", "sequence (P06213 763-1382 limits assumed)": "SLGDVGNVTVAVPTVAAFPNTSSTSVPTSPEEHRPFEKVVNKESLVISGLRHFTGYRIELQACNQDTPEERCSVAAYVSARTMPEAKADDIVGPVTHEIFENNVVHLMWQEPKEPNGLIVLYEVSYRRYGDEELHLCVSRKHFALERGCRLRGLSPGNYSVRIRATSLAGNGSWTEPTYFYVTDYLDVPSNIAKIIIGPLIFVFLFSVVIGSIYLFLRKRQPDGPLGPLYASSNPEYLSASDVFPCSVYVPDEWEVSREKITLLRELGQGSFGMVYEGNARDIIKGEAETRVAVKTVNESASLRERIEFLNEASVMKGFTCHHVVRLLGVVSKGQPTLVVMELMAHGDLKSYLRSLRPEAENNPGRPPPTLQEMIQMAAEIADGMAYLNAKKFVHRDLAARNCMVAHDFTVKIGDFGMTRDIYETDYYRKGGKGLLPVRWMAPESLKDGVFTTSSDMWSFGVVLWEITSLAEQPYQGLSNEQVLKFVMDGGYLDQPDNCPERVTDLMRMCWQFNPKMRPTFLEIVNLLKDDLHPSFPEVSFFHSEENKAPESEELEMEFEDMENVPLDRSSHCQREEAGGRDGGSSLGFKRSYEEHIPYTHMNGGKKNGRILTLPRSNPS", "assay": "Inhibition of human INSR at 1 uM using poly(Ala,Glu,Lys,Tyr) as substrate in presence of 33P-ATP by ProQinase assay"}, "[17]": {"target": "Serine/threonine-protein kinase PAK 5 (Homo sapiens) (UniProt Q9P286)", "assay": "Inhibition of human PAK7 at 1 uM using bio-4xCHKT as substrate in presence of 33P-ATP by ProQinase assay"}, "[18]": {"target": "Serine/threonine-protein kinase pim-3 (Homo sapiens) (UniProt Q86V86)", "assay": "Inhibition of recombinant human N-terminal His6-tagged PIM3 (2 to 326 residues) expressed in baculovirus infected Sf21 cells assessed as remaining activity at 1 uM using RSRHSSYPAGT as substrate incubated for 30 mins in presence of [gamma-33P]ATP by filter binding method relative to control"}, "[19]": {"target": "Serine/threonine-protein kinase Nek6 (Homo sapiens) (UniProt Q9HC98)", "sequence (Q9HC98 whole entry)": "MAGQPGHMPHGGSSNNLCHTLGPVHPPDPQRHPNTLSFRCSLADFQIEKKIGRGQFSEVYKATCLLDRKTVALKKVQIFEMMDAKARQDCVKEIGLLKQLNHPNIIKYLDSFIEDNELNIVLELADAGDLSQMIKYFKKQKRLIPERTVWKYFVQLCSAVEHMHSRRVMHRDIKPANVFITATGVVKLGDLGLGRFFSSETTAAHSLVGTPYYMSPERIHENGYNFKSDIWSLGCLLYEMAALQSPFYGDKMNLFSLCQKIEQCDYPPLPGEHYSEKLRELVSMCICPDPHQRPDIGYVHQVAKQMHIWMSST", "assay": "Inhibition of human NEK6 at 1 uM using RBER-GSK3 as substrate in presence of 33P-ATP by ProQinase assay"}, "[20]": {"target": "Insulin-like growth factor 1 receptor (Homo sapiens) (UniProt P08069)", "sequence (P08069 31-736 limits assumed)": "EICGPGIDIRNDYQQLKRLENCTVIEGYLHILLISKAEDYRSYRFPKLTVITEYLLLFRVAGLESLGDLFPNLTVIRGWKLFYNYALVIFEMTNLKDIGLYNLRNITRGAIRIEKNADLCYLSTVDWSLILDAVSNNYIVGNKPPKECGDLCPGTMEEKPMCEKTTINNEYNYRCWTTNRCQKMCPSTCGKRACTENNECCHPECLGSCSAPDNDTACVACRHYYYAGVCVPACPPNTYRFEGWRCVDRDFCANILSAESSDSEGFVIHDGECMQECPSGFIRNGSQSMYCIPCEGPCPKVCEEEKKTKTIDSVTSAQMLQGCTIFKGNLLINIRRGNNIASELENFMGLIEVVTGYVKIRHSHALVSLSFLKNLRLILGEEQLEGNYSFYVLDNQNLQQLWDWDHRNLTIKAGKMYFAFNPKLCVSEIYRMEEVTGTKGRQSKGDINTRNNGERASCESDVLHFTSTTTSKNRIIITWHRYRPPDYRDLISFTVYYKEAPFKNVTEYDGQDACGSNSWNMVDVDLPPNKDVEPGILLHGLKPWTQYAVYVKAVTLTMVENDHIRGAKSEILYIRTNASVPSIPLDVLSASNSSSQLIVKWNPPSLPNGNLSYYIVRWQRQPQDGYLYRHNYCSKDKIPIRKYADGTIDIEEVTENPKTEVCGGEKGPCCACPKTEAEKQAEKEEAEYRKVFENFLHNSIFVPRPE", "sequence (P08069 741-1367 limits assumed)": "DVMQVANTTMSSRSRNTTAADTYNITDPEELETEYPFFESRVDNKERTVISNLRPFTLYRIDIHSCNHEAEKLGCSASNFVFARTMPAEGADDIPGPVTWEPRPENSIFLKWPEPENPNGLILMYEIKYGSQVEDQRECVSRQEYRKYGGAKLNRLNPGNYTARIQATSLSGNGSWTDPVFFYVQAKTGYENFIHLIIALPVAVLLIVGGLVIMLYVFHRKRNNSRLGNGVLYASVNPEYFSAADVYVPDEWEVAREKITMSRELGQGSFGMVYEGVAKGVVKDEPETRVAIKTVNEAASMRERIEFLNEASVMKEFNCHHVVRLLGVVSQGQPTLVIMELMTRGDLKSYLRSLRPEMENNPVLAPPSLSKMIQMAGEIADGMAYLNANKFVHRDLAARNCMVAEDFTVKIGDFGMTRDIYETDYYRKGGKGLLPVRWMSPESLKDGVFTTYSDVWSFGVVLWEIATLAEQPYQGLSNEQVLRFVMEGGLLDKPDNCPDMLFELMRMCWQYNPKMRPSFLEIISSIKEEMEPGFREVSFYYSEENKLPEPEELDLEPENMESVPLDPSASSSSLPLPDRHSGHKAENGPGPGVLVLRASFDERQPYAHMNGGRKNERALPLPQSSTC", "assay": "Inhibition of human IGF1R at 1 uM using polyEY as substrate in presence of 33P-ATP by ProQinase assay"}, "[21]": {"target": "CDK9/Cyclin K (Homo sapiens) (UniProt P50750+O75909)", "assay": "Inhibition of human CDK9/CycK at 1 uM using RBER-CHKtide as substrate in presence of 33P-ATP by ProQinase assay", "format": "protein-complex assay"}, "[22]": {"target": "Serine/threonine-protein kinase pim-1 (Homo sapiens) (UniProt P11309)", "sequence (P11309 whole entry, looked up)": "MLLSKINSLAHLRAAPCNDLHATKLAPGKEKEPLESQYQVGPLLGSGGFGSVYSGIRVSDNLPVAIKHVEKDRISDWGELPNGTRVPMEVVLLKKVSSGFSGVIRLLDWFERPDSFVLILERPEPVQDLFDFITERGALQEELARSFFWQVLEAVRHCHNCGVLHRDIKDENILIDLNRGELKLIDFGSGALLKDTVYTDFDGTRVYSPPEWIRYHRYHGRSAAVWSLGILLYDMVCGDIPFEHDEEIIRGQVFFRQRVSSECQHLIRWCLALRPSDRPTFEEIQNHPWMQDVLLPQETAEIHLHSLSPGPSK", "assay": "Inhibition of human PIM1 at 1 uM using RBER-GSK3 as substrate in presence of 33P-ATP by ProQinase assay"}, "[23]": {"target": "Discoidin domain-containing receptor 2 (Homo sapiens) (UniProt Q16832)", "assay": "Inhibition of recombinant human N-terminal GST-tagged DDR2 (467 to 854 residues) expressed in baculovirus infected Sf21 cells assessed as remaining activity at 1 uM using KKSRGDYMTMQIG as substrate incubated for 30 mins in presence of [gamma-33P]ATP by filter binding method relative to control"}, "[24]": {"target": "Casein kinase 2 (Homo sapiens) (UniProt P67870+P68400+P19784+Q8NEV1)", "assay": "Inhibition of CK2 (unknown origin) assessed as remaining activity at 1 uM relative to control", "format": "protein assay", "procedure,_shortened": "as §1"}, "[25]": {"target": "Receptor-interacting serine/threonine-protein kinase 2 (Homo sapiens) (UniProt O43353)", "assay": "Inhibition of recombinant human N-terminal GST-tagged RIPK2 (2 to 311 residues) expressed in baculovirus infected Sf21 cells assessed as remaining activity at 1 uM using MBP as substrate incubated for 30 mins in presence of [gamma-33P]ATP by filter binding method relative to control"}}, "note": "Calls of active or inactive are those of the source. No cut-off for these calls is given here."}
{"molecule": "CC(C)(O)CNc1ncc(-c2ccnc(Nc3ccnc(Cl)c3)n2)c(CC2CC2)n1", "values": [{"measurement": "inhibition", "setting": "[1]", "result": "inactive"}, {"measurement": "Activity", "setting": "[2]", "result": 105, "unit": "%"}, {"measurement": "inhibition", "setting": "[3]", "result": "inactive"}, {"measurement": "inhibition", "setting": "[4]", "result": "inactive"}, {"measurement": "inhibition", "setting": "[5]", "result": "inactive"}, {"measurement": "Activity", "setting": "[6]", "result": 118, "unit": "%"}, {"measurement": "inhibition", "setting": "[7]", "result": "inactive"}, {"measurement": "inhibition", "setting": "[8]", "result": "inactive"}, {"measurement": "Activity", "setting": "[9]", "result": 116, "unit": "%"}, {"measurement": "Activity", "setting": "[10]", "result": 111, "unit": "%"}, {"measurement": "inhibition", "setting": "[11]", "result": "inactive"}, {"measurement": "inhibition", "setting": "[12]", "result": "inactive"}, {"measurement": "inhibition", "setting": "[13]", "result": "inactive"}, {"measurement": "inhibition", "setting": "[14]", "result": "inactive"}, {"measurement": "inhibition", "setting": "[15]", "result": "inactive"}, {"measurement": "inhibition", "setting": "[16]", "result": "inactive"}, {"measurement": "inhibition", "setting": "[17]", "result": "inactive"}, {"measurement": "Activity", "setting": "[18]", "result": 114, "unit": "%"}, {"measurement": "inhibition", "setting": "[19]", "result": "inactive"}, {"measurement": "inhibition", "setting": "[20]", "result": "inactive"}, {"measurement": "inhibition", "setting": "[21]", "result": "inactive"}, {"measurement": "inhibition", "setting": "[22]", "result": "inactive"}, {"measurement": "Activity", "setting": "[23]", "result": 111, "unit": "%"}, {"measurement": "Activity", "setting": "[24]", "result": 111, "unit": "%"}, {"measurement": "Activity", "setting": "[25]", "result": 79, "unit": "%"}]}
